# Experimental data as given in ChEMBL document CHEMBL1145072, “Synthesis and biological evaluation of novel flavone-8-acetic acid derivatives as reversible inhibitors of aminopeptidase N/CD13” (J Med Chem, 2003).
# What was measured:
# [1] = biological target: Aminopeptidase N (Homo sapiens) (UniProt P15144); test: In vitro inhibition of aminopeptidase N (APN) activity in intact U937 cells in presence of Ala-pNA and 10e-3 M concentration of compound; type: cell-based; settings: U-937
# How it was run: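 Intact U937 cells (5 × 10⁵) incubated 15 min at 37 °C in 0.1 mL peptidase buffer with Ala-pNA (0.5 mg/mL) and compound at 10^-3 M. pNA release read at 405 nm. Remaining activity expressed as percent of uninhibited control; mean of three to ten experiments ± SD.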
# Target sequence in this assay (P15144 whole entry): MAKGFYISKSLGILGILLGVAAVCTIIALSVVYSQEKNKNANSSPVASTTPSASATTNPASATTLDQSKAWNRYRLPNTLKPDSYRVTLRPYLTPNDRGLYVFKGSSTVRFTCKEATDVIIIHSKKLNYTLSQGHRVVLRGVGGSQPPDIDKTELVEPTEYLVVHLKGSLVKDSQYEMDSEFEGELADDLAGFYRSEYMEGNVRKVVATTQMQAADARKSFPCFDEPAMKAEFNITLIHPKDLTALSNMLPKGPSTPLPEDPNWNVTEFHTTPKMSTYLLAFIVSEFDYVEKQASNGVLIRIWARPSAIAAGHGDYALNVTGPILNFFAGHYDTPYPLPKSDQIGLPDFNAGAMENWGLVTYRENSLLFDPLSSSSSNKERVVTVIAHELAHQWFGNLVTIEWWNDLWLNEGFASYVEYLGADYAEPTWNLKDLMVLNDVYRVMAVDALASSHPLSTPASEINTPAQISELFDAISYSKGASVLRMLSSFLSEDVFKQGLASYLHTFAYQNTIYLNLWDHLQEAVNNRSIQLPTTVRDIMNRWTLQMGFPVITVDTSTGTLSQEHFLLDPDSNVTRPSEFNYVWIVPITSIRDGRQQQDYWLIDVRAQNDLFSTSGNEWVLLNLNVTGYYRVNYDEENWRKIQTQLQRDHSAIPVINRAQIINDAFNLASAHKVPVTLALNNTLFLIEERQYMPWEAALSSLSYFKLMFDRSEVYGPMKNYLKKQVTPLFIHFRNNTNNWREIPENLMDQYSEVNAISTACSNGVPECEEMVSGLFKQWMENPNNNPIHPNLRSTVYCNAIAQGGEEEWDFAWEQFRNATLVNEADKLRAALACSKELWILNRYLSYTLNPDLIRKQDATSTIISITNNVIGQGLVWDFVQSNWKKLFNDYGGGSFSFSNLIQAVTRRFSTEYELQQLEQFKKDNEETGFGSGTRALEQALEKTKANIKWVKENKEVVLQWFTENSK
# U-937 = test: In vitro cytotoxicity towards U937 cell growth was evaluated after 3 days of incubation (10e-4 M); type: functional, Homo sapiens
# How it was run: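 Human monoblastic U937 cells in RPMI 1640 with 10% heat-inactivated FCS, 5% CO2, 37 °C; seeded at 0.5 × 10⁵ cells/mL in fresh medium and exposed continuously to 10^-4 M compound for 3 days. Cells then washed twice and counted, and viability determined by trypan blue exclusion.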
# [2] = biological target: T1, Aminopeptidase N (Sus scrofa) (UniProt P15145); test: Inhibition of cell surface aminopeptidase N (APN/CD13) at 0.3*10e-3 M compound concentration
# T1 sequence (whole entry): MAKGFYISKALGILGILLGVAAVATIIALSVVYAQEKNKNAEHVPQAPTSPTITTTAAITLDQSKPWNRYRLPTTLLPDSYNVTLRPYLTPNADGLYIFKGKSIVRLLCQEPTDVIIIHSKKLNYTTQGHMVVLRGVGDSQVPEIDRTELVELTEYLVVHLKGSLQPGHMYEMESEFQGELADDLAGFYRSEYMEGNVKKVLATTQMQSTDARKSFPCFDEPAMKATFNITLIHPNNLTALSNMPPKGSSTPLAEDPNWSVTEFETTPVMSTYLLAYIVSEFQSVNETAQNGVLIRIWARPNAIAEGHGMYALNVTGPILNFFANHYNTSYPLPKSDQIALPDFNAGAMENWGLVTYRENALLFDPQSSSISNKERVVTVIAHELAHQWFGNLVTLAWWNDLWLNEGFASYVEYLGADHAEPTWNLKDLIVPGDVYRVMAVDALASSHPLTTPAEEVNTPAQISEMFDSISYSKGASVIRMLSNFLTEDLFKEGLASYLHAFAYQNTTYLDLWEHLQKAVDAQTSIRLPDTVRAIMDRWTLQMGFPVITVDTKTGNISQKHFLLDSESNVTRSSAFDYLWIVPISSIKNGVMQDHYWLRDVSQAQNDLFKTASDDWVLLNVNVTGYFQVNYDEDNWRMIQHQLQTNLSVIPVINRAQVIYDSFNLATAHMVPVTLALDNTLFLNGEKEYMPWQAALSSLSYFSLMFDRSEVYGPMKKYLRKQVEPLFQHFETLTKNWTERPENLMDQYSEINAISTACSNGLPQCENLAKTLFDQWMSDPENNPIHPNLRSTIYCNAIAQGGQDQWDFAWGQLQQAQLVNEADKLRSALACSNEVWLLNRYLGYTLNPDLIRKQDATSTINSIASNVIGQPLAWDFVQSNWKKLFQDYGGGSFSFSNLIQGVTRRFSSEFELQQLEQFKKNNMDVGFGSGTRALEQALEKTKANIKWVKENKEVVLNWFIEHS
# [3] = biological target: T2, Neprilysin (Rattus norvegicus) (UniProt P07861); test: Inhibition of neutral endopeptidase (NEP[…]) at 0.3*10e-3 M compound concentration
# T2 sequence (whole entry): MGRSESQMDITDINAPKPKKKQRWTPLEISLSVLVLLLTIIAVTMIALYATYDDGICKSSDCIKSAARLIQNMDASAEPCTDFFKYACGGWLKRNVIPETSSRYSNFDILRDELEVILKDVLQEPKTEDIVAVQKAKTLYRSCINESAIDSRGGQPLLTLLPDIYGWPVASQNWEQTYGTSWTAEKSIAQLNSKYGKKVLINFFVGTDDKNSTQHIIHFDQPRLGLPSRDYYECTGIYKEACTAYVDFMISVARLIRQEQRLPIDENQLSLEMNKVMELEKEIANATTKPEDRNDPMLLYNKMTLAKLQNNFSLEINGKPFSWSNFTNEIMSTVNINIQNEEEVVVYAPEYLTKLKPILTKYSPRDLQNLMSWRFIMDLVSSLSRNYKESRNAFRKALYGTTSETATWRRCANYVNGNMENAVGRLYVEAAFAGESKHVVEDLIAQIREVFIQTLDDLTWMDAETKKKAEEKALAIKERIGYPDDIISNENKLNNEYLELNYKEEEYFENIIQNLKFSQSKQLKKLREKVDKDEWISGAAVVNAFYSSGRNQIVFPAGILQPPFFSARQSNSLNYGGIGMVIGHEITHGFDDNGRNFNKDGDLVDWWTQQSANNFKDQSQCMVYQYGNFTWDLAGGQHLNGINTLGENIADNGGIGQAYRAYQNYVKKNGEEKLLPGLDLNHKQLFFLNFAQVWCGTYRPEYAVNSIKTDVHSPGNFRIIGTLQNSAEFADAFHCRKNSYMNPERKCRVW
# [4] = biological target: Aminopeptidase N (Homo sapiens) (UniProt P15144); test: Inhibitory concentration of compound towards cell surface aminopeptidase N (APN/CD13) on human U937 cells
# Target sequence in this assay (P15144 whole entry, looked up): as the sequence (P15144 whole entry) above
Structure (SMILES),inhibition [1],Cytotoxicity (U-937),inhibition [2],inhibition [3],IC50 [4]
O=CCc1cccc2c(=O)c([N+](=O)[O-])c(-c3ccccc3)oc12,51%,>40%,,,
O=C(O)Cc1cccc2c(O)c3nc4ccccc4c-3oc12,10%,30%,,,
COCOC(=O)Cc1cccc2c(=O)c([N+](=O)[O-])c(-c3ccccc3[N+](=O)[O-])oc12,48%,>85%,,,
O=C(O)Cc1cccc2c(=O)c([N+](=O)[O-])c(-c3ccccc3)oc12,68%,<10%,,,
O=c1cc(-c2ccccc2)oc2ccccc12 [FLAVONE],5%,<10%,,,
O=C(O)Cc1cccc2c(=O)c([N+](=O)[O-])c(-c3cccc([N+](=O)[O-])c3)oc12,44%,<10%,,,
O=C(O)Cc1cccc2c(=O)c([N+](=O)[O-])c(-c3ccc([N+](=O)[O-])cc3)oc12,63%,<10%,,,
COc1cc(-c2oc3cc(O)cc(O)c3c(=O)c2O)ccc1O,,,73%,49%,
O=C(O)Cc1cccc2c(=O)c3c(oc12)-c1ccccc1NC(=O)N3,8%,<10%,,,
COC(=O)c1ccccc1-c1oc2c(CC(=O)O)cccc2c(=O)c1[N+](=O)[O-],66%,<10%,,,
COc1ccc(-c2oc3c(CC(=O)O)cccc3c(=O)c2[N+](=O)[O-])cc1,64%,>40%,,,
O=C(O)Cc1cccc2c(=O)cc(-c3ccccc3[N+](=O)[O-])oc12,83%,>80%,,,
COCOC(=O)Cc1cccc2c(=O)c(N)c(-c3ccccc3O)oc12,19%,>65%,,,
COC(=O)Cc1cccc2c(=O)c([N+](=O)[O-])c(-c3ccccc3)oc12,< 5%,<10%,,,
O=c1c([N+](=O)[O-])c(-c2ccccc2[N+](=O)[O-])oc2ccccc12,< 5%,>40%,,,
COc1ccccc1-c1oc2c(CC(=O)O)cccc2c(=O)c1[N+](=O)[O-],69%,>20%,,,
O=c1c(O)c(-c2ccc(O)c(O)c2)oc2cc(O)cc(O)c12,,,73%,49%,

Structure (SMILES),inhibition [1],Cytotoxicity (U-937),inhibition [2],inhibition [3],IC50 [4]
COc1ccc(-c2oc3c(CC(=O)O)cccc3c(=O)c2[N+](=O)[O-])cc1[N+](=O)[O-],61%,<10%,,,
O=C(O)Cc1cccc2c(=O)c([N+](=O)[O-])c(-c3ccccc3C(=O)OCc3ccccc3)oc12,77%,>40%,,,
O=C(O)Cc1cccc2c(=O)c3c(oc12)-c1ccccc1OC(=O)N3,19%,30%,,,
O=c1c([N+](=O)[O-])c(-c2ccccc2)oc2ccccc12,30%,<10%,,,
O=c1cc(-c2ccccc2)oc2cc(O)c(O)c(O)c12,,,57%,36%,
O=C(O)Cc1cccc2c(=O)c([N+](=O)[O-])c(-c3ccccc3OCc3ccccc3)oc12,76%,>55%,,,
COc1cccc(-c2oc3c(CC(=O)O)cccc3c(=O)c2[N+](=O)[O-])c1[N+](=O)[O-],75%,<10%,,,
COc1ccc([N+](=O)[O-])c(-c2oc3c(CC(=O)O)cccc3c(=O)c2[N+](=O)[O-])c1,80%,<10%,,,
COCOC(=O)Cc1cccc2c(=O)c([N+](=O)[O-])c(-c3ccccc3OCc3ccccc3)oc12,32%,>95%,,,
O=C(O)Cc1cccc2c(=O)c([N+](=O)[O-])c(-c3ccccc3Cl)oc12,76%,30%,,,
COCOC(=O)Cc1cccc2c(=O)c3c(oc12)-c1ccccc1OC(=O)N3,25%,>95%,,,
C=CCc1cccc2c(=O)c([N+](=O)[O-])c(-c3ccccc3[N+](=O)[O-])oc12,16%,<10%,,,
O=C(O)Cc1cccc2c(=O)cc(-c3ccccc3)oc12 [MITOFLAXONE],30%,<10%,,,
Cl.Nc1c(-c2ccccc2)oc2c(CC(=O)O)cccc2c1=O,33%,<10%,,,
CC(C)C[C@H](NC(=O)[C@@H](O)[C@H](N)Cc1ccccc1)C(=O)O [UBENIMEX],85%,>40%,,,
O=C(O)Cc1cccc2c(=O)c([N+](=O)[O-])c(-c3ccccc3[N+](=O)[O-])oc12,88%,<10%,,,25 µM
